Measurements taken from ChEMBL document CHEMBL3822416, “Design, Synthesis, and Structure-Activity Relationship Study of Novel Indole-2-carboxamide Derivatives as Anti-inflammatory Agents for the Treatment of Sepsis” (J Med Chem, 2016).
pIC50: −log10 of the molar value. Active and inactive are the calls of the source. The rule behind the calls is not given here.

Tests used:
Mus musculus [1] = experiment: Downregulation of IL-33 mRNA level in lung of LPS-induced C57BL/6 mouse sepsis model at 10 mg/kg, iv administered 15 mins prior to LPS challenge measured after 6 hrs by RT-qPCR analysis; type: functional, organism-based
Procedure, shortened: (§1)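 Male C57BL/6 mice were given 10 mg/kg by tail-vein injection 15 min before 20 mg/kg LPS and killed after 6 h; lungs were harvested. RNA was extracted with TRIZOL and quantified by real-time quantitative PCR as relative mRNA amount.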

RAW264.7 [2] = experiment: Inhibition of LPS-induced TNF-alpha production in mouse RAW264.7 cells preincubated for 30 mins prior to LPS challenge measured after 24 hrs by ELISA; type: functional, cell-based; conditions: Mus musculus, RAW264.7; read-out: IC50
Procedure, shortened: (§2)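 RAW 264.7 cells (ATCC) were grown in DMEM with 10% FBS and penicillin/streptomycin at 37 °C, 5% CO2. Cells were seeded at 400,000/well and incubated for 24 h, pretreated with compound for 30 min, then given 0.5 µg/mL LPS for 24 h. Medium TNF-α or IL-6 was measured by ELISA and normalized to total protein of viable cell pellets.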

Mus musculus [3] = experiment: Antiinflammatory activity in LPS-induced C57BL/6 mouse sepsis model assessed as suppression of TNF-alpha release in serum at 10 mg/kg, iv administered 15 mins prior to LPS challenge measured after 6 hrs relative to control; type: functional, organism-based
Procedure, shortened: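 Male C57BL/6 mice, 18-22 g, were injected via tail vein with 10 mg/kg 15 min before 20 mg/kg LPS; controls received saline. Blood was taken with a heparinized syringe 6 h after LPS under anesthesia. Serum TNF-α was measured by ELISA (pg/mL).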

RAW264.7 [4] = experiment: Inhibition of LPS-induced IL6 production in mouse RAW264.7 cells preincubated for 30 mins prior to LPS challenge measured after 24 hrs by ELISA; type: functional, cell-based; conditions: Mus musculus, RAW264.7; read-out: IC50; procedure, shortened: as §2
Mus musculus [5] = experiment: Downregulation of IL-12 mRNA level in lung of LPS-induced C57BL/6 mouse sepsis model at 10 mg/kg, iv administered 15 mins prior to LPS challenge measured after 6 hrs by RT-qPCR analysis; type: functional, organism-based; procedure, shortened: as §1
Mus musculus [6] = experiment: Toxicity in C57BL/6 mouse assessed as change in body weight at 20 mg/kg, iv administered for 7 days measured every 24 hrs of compound dosing relative to control; type: organism-based; conditions: in vivo
Mus musculus [7] = organism: Mus musculus; experiment: Acute toxicity in C57BL/6 mouse heart by hematoxylin and eosin staining-based histopathologiacal analysis; type: organism-based; conditions: in vivo
Mus musculus [8] = experiment: Antiinflammatory activity in LPS-induced C57BL/6 mouse sepsis model assessed as inhibition of neutrophils infiltration in lung by measuring MPO activity at 10 mg/kg, iv administered 15 mins prior to LPS challenge measured after 6 hrs in presence of O-dianisidine dihydrochloride relative to control; type: functional, organism-based
Procedure, shortened: (§3)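 Mice were given 10 mg/kg iv 15 min before 20 mg/kg LPS or without LPS; saline served as control, and animals were killed 6 h later. Lung supernatants were incubated with 0.01% H2O2 and O-dianisidine dihydrochloride 0.167 mg/mL for 30 min, with absorbance change at 460 nm. One unit degrades 1 µmol peroxide/min at 37 °C; values are expressed as units/g lung.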

Mus musculus [9] = experiment: Downregulation of COX2 mRNA level in lung of LPS-induced C57BL/6 mouse sepsis model at 10 mg/kg, iv administered 15 mins prior to LPS challenge measured after 6 hrs by RT-qPCR analysis; type: functional, organism-based; procedure, shortened: as §1
Mus musculus [10] = experiment: Antiinflammatory activity in LPS-induced C57BL/6 mouse sepsis model assessed as inhibition of macrophage infiltration in lung at 10 mg/kg, iv administered 15 mins prior to LPS challenge measured after 6 hrs by F4/80 and hematoxylin-staining based microscopy; type: functional, organism-based
Procedure, shortened: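 C57BL/6 males were dosed with 10 mg/kg iv (tail vein) 15 min before 20 mg/kg LPS and sacrificed 6 h later. Paraffin lung sections had antigen retrieval by pressure cooker in 10 mM citrate pH 6.5, then H2O2, 5% BSA block, anti-F4/80 overnight at 4 °C, HRP secondary, DAB and hematoxylin counterstain. The % F4/80-positive cells was counted in 10 random 200× fields per section.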

Mus musculus [11] = experiment: Antiinflammatory activity in LPS-induced C57BL/6 mouse sepsis model assessed as reduction in airspace inflammation in lung at 10 mg/kg, iv administered 15 mins prior to LPS challenge measured after 6 hrs by hematoxylin and eosin staining; type: functional, organism-based
Procedure, shortened: (§4)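 Male C57BL/6 mice (18-22 g), randomized into groups. Compound at 10 mg/kg was given by tail-vein injection 15 min before LPS 20 mg/kg; controls received saline. Animals were sacrificed 6 h after LPS. Lung was fixed in 4% paraformaldehyde, paraffin-embedded, cut at 5 µm and H&E stained. A pathologist, blinded, scored alveolar congestion, hemorrhage, neutrophil infiltration and alveolar wall thickness/hyaline membrane.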

Mus musculus [12] = experiment: Downregulation of IL-6 mRNA level in lung of LPS-induced C57BL/6 mouse sepsis model at 10 mg/kg, iv administered 15 mins prior to LPS challenge measured after 6 hrs by RT-qPCR analysis; type: functional, organism-based; procedure, shortened: as §1
Mus musculus [13] = experiment: Decrease in MPO activity in C57BL/6 mouse lung at 10 mg/kg, iv after 6 hrs in presence of O-dianisidine dihydrochloride relative to control; type: ADME, organism-based; conditions: in vivo; procedure, shortened: as §3
Mus musculus [14] = experiment: Antiinflammatory activity in LPS-induced C57BL/6 mouse sepsis model assessed as decrease in pulmonary lobule structural changes at 10 mg/kg, iv administered 15 mins prior to LPS challenge measured after 6 hrs by hematoxylin and eosin staining; type: functional, organism-based; procedure, shortened: as §4
Mus musculus [15] = organism: Mus musculus; experiment: Acute toxicity in C57BL/6 mouse liver by hematoxylin and eosin staining-based histopathologiacal analysis; type: organism-based; conditions: in vivo
Mus musculus [16] = experiment: Downregulation of TNF-alpha mRNA level in lung of LPS-induced C57BL/6 mouse sepsis model at 10 mg/kg, iv administered 15 mins prior to LPS challenge measured after 6 hrs by RT-qPCR analysis; type: functional, organism-based; procedure, shortened: as §1
Mus musculus [17] = experiment: Downregulation of IL-1beta mRNA level in lung of LPS-induced C57BL/6 mouse sepsis model at 10 mg/kg, iv administered 15 mins prior to LPS challenge measured after 6 hrs by RT-qPCR analysis; type: functional, organism-based; procedure, shortened: as §1
Mus musculus [18] = organism: Mus musculus; experiment: Acute toxicity in C57BL/6 mouse kidney by hematoxylin and eosin staining-based histopathologiacal analysis; type: organism-based; conditions: in vivo

CN1CCN(c2ccc(NC(=O)c3cc4cc(NC(=O)N(C)C)ccc4n3Cc3ccc(C(F)(F)F)cc3)cc2)CC1
Activity (Mus musculus [1]): Active | pIC50 (RAW264.7 [2]): 5.57 | Activity (Mus musculus [3]): Active | pIC50 (RAW264.7 [4]): 5.91 | Activity (Mus musculus [5]): Active | Activity (Mus musculus [6]): Non-toxic | Activity (Mus musculus [7]): Non-toxic | inhibition (Mus musculus [8]): Active | Activity (Mus musculus [9]): Active | inhibition (Mus musculus [10]): Active | Activity (Mus musculus [11]): Active | Activity (Mus musculus [12]): Active | Activity (Mus musculus [13]): Non-toxic | Activity (Mus musculus [14]): Active | Activity (Mus musculus [15]): Non-toxic | Activity (Mus musculus [16]): Active | Activity (Mus musculus [17]): Active | Activity (Mus musculus [18]): Non-toxic

CN1CCN(c2ccc(NC(=O)c3cc4cc(NC(=O)c5ccco5)ccc4n3Cc3ccc(C(F)(F)F)cc3)cc2)CC1
Activity (Mus musculus [1]): Active | pIC50 (RAW264.7 [2]): 5.58 | Activity (Mus musculus [3]): Active | pIC50 (RAW264.7 [4]): 5.54 | Activity (Mus musculus [5]): Active | Activity (Mus musculus [6]): Non-toxic | Activity (Mus musculus [7]): Non-toxic | inhibition (Mus musculus [8]): Active | Activity (Mus musculus [9]): Active | inhibition (Mus musculus [10]): Active | Activity (Mus musculus [11]): Active | Activity (Mus musculus [12]): Active | Activity (Mus musculus [13]): Non-toxic | Activity (Mus musculus [14]): Active | Activity (Mus musculus [15]): Non-toxic | Activity (Mus musculus [16]): Active | Activity (Mus musculus [17]): Active | Activity (Mus musculus [18]): Non-toxic
